This note sets out measurements from PubChem BioAssay AID504382 (The Scripps Research Institute Molecular Screening Center, 2011).

Hit rate of the full screen: of about 2,500 compounds, about 460 (18%) were called active. These entries were drawn from the full list. Unmarked numbers belong to inactive results.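 The calls were made as follows: active = mean activation above a cutoff of low control average plus 3 SD from the earlier screen (cut at about 12% in these data); inactive = the rest.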

A short description of this assay: compound fluorescence interference without thin filaments, confirmation, artefact control for cardiac RTF calcium sensitizer project, biochemical (AID 504382). The note with it: IANBD fluorescence interference counterscreen, buffer, EC20 Ca2+; at 7.2 µM; active compounds read high; scaled: EC20 calcium 0, EC100 calcium 100. A digest of the protocol:
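Technique: fluorescence, 480/540 nm / Medium: MOPS-based buffer with KCl, MgCl2, EGTA, NTA, DTT, pH 7.2 / Probe or stimulus: calcium at EC20 level, 0.472 mM final / Repeats: triplicate wells per compound / Times: 15 min compound exposure at 25 °C / Measure: compound fluorescence interference relative to control well signal range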
Regarding `Cc1ccc(OCCCC(=O)NC2CCCCC2)cc1`, the fluorescence artifact activation is 0%.
The value for `O=C(Nc1cccc(Cl)c1)c1cc(S(=O)(=O)NCCc2ccc(Cl)cc2)ccc1F` was 10.6%; that for `O=C(NCc1ccco1)c1cccc2c1C(=O)c1ccc(N3CCC(Cc4ccccc4)CC3)cc1S2(=O)=O` was 24.3% (active).
The value for `Cc1ccc(-c2ccc(OC(=O)c3ccc(=O)[nH]c3)c(C)c2)cc1` was 4.65%; that for `CCOc1ccc2nc3cc(NCc4ccc(OC)cc4)ccc3c(N)c2c1` was 0.41%; that for `CCCCCC(C)NC(=S)NC(=O)c1cc(S(=O)(=O)N2CCOCC2)ccc1C` (stereo unspecified) was 0.05%.
The value for `COc1ccc(N=Nc2nc3cc(Br)c(Br)cc3n2C)c(OC)c1` was 765% (active).
On to `COC(=O)c1[nH]c2ccc(C)cc2c1NC(=O)C(C)N1CCN(C2CCCCC2)CC1` (stereo unspecified), for which the fluorescence artifact activation was 0.08%.
The figure for `COC(=O)Cc1ccc(NC(=S)NCCCN2CCOCC2)cc1` is -0.02%; for `CC(C)CN1CCC(C(=O)N2CCN(c3ccccc3F)CC2)CC1` it is -0.02%; for `O=C(/C=C/c1nc2ccccc2s1)N1CCCCCC1` it is 7.06%.
The figure for `Cc1noc(C)c1C(=O)Nc1nc2ccccc2s1` is 38.5% (active).
The value for `COc1ccc(CC(=O)NNC(=O)c2ccncc2)cc1` was 0.18%.
With `CCCCCCNC(=O)C(C#N)c1nc2ccccc2nc1N1CCCC1` (stereo unspecified), the fluorescence artifact activation was 0.17%.
The figure for `CC1CCCCN1C(=O)Cn1nnc(-c2cccnc2)n1` (stereo unspecified) is 1.03%; for `O=C(Cc1ccccc1)Nc1cccc(-c2nc3ncccc3o2)c1` it is 0.02%; for `CCCCN(Cc1ccccc1)S(=O)(=O)c1ccc2c(c1)n(C)c(=O)c(=O)n2C` it is 0.08%.
The value for `COc1ccc2nc3ccccc3nc2c1NC(=O)c1ccc(Br)cc1` was 59.2% (active).
The figure for `S=C(Nc1ccc(Cl)cc1)N(CCCN1CCOCC1)Cc1ccco1` is 0.04%; for `CCC(=O)Nc1ccc2c(c1)nc(CCN1CCN(C)CC1)n2C` it is 20.2% (active).
On to `COc1ccc(OC)c(S(=O)(=O)N2CCC(C(=O)NCc3ccccn3)CC2)c1`, for which the fluorescence artifact activation is 1.09%.
The figure for `CCCN(CCC)C(=O)C1c2ccccc2Oc2ccccc21` is 3.9%.
The figure for `CN(C)c1ccc(/C=C/c2nc3ccccc3c(=O)n2CCO)cc1` is 127% (active); for `Nc1c(C(=O)Nc2ccccc2F)sc2nc(Cc3ccccc3)cc(C(F)(F)F)c12` it is 0.07%.
The figure for `Nc1ccc(-c2c3ccc(=O)cc-3oc3cc(O)ccc23)cc1C(=O)O` is -0.02%.
Consider `O=C(C[n+]1cccc2ccccc21)c1ccccc1`, for which the fluorescence artifact activation was 0.14%.
The figure for `O=[N+]([O-])c1ccc(N2N=C(c3ccccc3)CC2c2ccccc2O)cc1` (stereo unspecified) is 47.5% (active).
On to `CCNc1cccc2c1C(=O)N(C)C2=O`, for which the fluorescence artifact activation is 0.15%.
The figure for `O=C(NCc1csc2ccccc12)Nc1cc(Cl)cc(Cl)c1` is 0.06%.
The value for `CCCOc1ccc(C2C(C(=O)/C=C/c3ccco3)=C(O)C(=O)N2CCN2CCOCC2)cc1OC` (stereo unspecified) was 9.14%; that for `COc1cc(/C=C(\C#N)c2nc3ccccc3[nH]2)cc(OC)c1O` was 6.16%; that for `O=c1[nH]c2ccccc2nc1/C=C/c1ccccc1` was 119% (active).
The value for `c1ccc(CCCN2CCN(c3ccccc3)CC2)cc1` was 0%; that for `c1ccc(-c2cn3nc4c(nc3n2)CCCC4)cc1` was 19.1% (active).
Regarding `Cc1cc2nc3c(=O)n(CCc4ccccc4)c(=O)[nH]c3nc2cc1N`, the fluorescence artifact activation is 0.7%.
`CCN1C(=O)c2cccc3c(NC(=O)c4ccc5c(c4)OCCO5)ccc1c23`: the fluorescence artifact activation is 36.4% (active).
The figure for `Cc1ccc(/C=C2\Oc3c(ccc(O)c3CN3CCN(C)CC3)C2=O)cc1` is 0.13%; for `Cc1nc(-c2ccc(C#N)cc2)cs1` it is -0.01%; for `COc1ccc2c3c(cccc13)C(=O)CC2` it is 1.92%.
The value for `N#C/C(=C\c1ccc(-c2ccccc2C(=O)O)o1)c1nc2ccccc2[nH]1` was 1.15%; that for `CCN(CC)Cc1c(O)ccc2c1O/C(=C\C=C\c1ccccc1)C2=O` was 0.87%.
The figure for `Cc1ccc(C(C)NC(=O)c2cccs2)cc1C` (stereo unspecified) is 174% (active); for `COC(=O)C1=COC(C)C2CN3CCc4c([nH]c5ccccc45)C3CC12` (stereo unspecified) it is 1.05%.
As to `CC[n+]1c(/C=C/N(C)c2ccccc2)oc2ccccc21`, the fluorescence artifact activation was -0.02%.
As for `O=C(/C=C/c1cccc(F)c1)Nc1cc(S(=O)(=O)N2CCOCC2)ccc1N1CCCC1`, the fluorescence artifact activation was 0.02%.
The figure for `CC(C)(C)OC(=O)NCCCC[C@@H](C(=O)N1CCN(C(=O)OC(C)(C)C)CC1)n1cc(CCC(=O)O)nn1` is 0.16%.
The figure for `COC(=O)C1=C(CSc2nc3c(cc2C#N)CN(C)CC3)OC(N)=C(C#N)C1c1ccccc1F` (stereo unspecified) is 3.38%; for `CCOC(=O)[C@H]1[C@H]2COc3ccccc3[C@@H]2N2C(=O)CN(Cc3ccc(C)cc3)C(=O)[C@@]12C` it is 0.38%.
The value for `Cc1cc(C)c(C#N)c(SCc2nnc(-c3ccccc3)o2)n1` was 14.5% (active); that for `CC(=O)N(C)c1ccc(C(O)(C(F)(F)F)C(F)(F)F)cc1` was 7.43%.
In the case of `C=CCN1C(=O)C(Cc2cccc(Cl)c2)S/C1=N/N=C/c1ccco1` (stereo unspecified), the fluorescence artifact activation is 0.07%.
With `COc1ccc(N2C(=O)C3C(C2=O)C(C(=O)c2ccc(Cl)cc2)N2CCCC32)cc1` (stereo unspecified), the fluorescence artifact activation is 2.56%.
The value for `CCO[C@@H]1OC(C(=O)O)=C[C@H](c2coc3ccccc3c2=O)[C@H]1CCCO` was 1.71%.
In the case of `CCCN1C(=O)c2cccc3c(N4CCCCC4)ccc(c23)C1=O`, the fluorescence artifact activation was 0.47%.
The figure for `CC1(C)C([N+](=O)[O-])C(c2ccc(F)cc2)NC(c2ccc(F)cc2)C1[N+](=O)[O-]` (stereo unspecified) is -0.04%; for `CCN1/C(=C/c2ccc3cc(C)ccc3[n+]2CC)Sc2ccc3sccc3c21` it is 0.99%.
